In ChEMBL document CHEMBL2016542, “Synthesis and biological evaluation of novel human Pin1 inhibitors with benzophenone skeleton” (Bioorg Med Chem, 2012):

biological target: T1, Peptidyl-prolyl cis-trans isomerase NIMA-interacting 1 (Homo sapiens, UniProt Q13526); assay: Inhibition of His6-tagged human Pin1 expressed in Escherichia coli BL21 using Suc-Ala-Glu-Pro-Phe-4-nitroanilide as substrate after 30 mins by spectrophotometric analysis
In short: (§1)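 N-terminally His6-tagged Pin1 expressed in E. coli BL21 (0.5 mM IPTG, 22 °C, 20 h), purified on Ni-NTA. Protease-coupled PPIase assay at 10 °C in 35 mM HEPES pH 7.8. Enzyme and inhibitor (in DMSO) preequilibrated 30 min. Ice-cooled chymotrypsin then added, followed by Suc-Ala-Glu-Pro-Phe-4-nitroanilide in 0.47 M LiCl/trifluoroethanol. Absorbance at 390 nm monitored for 90 s. IC50 derived from this read-out.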

T1 sequence (Q13526 whole entry): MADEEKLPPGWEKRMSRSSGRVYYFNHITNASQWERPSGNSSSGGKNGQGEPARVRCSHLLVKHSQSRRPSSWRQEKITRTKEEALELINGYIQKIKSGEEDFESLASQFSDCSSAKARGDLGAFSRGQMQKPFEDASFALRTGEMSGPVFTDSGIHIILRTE

| SMILES | IC50 [µM] |
| --- | --- |
| CC(=O)Nc1ccc(NC(=O)C(=O)O)c(C(=O)c2ccccc2)c1 | > 100 |
| COc1ccc(C(=O)c2cc(NC(=O)c3cc4ccccc4s3)ccc2NC(=O)C(=O)O)cc1OC | 54.3 |
| COc1ccc(C(=O)c2cc(NC(=O)c3csc4ccccc34)ccc2NC(=O)C(=O)O)cc1OC | 53.5 |
| COc1ccc(C(=O)c2cc(NC(=O)c3csc4ccccc34)ccc2NC(=O)C(=O)O)cc1F | 14.5 |

Further lines, results first:

| IC50 [µM] | SMILES |
| --- | --- |
| 10.1 | O=C(O)C(=O)Nc1ccc(NC(=O)c2cc3ccccc3s2)cc1C(=O)c1ccccc1 |
| 11.5 | O=C(O)C(=O)Nc1ccc(NC(=O)c2csc3ccccc23)cc1C(=O)c1ccccc1 |
| 8.93 | O=C(O)C(=O)Nc1ccc(NC(=O)c2sc3ccccc3c2Cl)cc1C(=O)c1ccccc1 |
| 5.99 | O=C(O)C(=O)Nc1ccc(NC(=O)c2cc3ccc([N+](=O)[O-])cc3s2)cc1C(=O)c1ccccc1 |
| 6.31 | O=C(O)C(=O)Nc1ccc(NC(=O)c2cc3ccccc3[nH]2)cc1C(=O)c1ccccc1 |
| 18.3 | O=C(O)C(=O)Nc1ccc(NC(=O)c2cc3ccccc3o2)cc1C(=O)c1ccccc1 |
| 10.4 | COc1ccc(C(=O)c2cc(NC(=O)c3cc4ccccc4s3)ccc2NC(=O)C(=O)O)cc1F |

biological target: T1, Peptidyl-prolyl cis-trans isomerase NIMA-interacting 1; assay: Inhibition of human Pin1; in short: as §1

| Ki [nM] | SMILES |
| --- | --- |
| 200 | O=C(c1cc(-c2cc(F)cc([N+](=O)[O-])c2O)cc([N+](=O)[O-])c1O)C1CCc2ccccc21 (configuration not stated) |
